These results are taken from ChEMBL document CHEMBL1287659, “Phenylmethylene hydantoins as prostate cancer invasion and migration inhibitors. CoMFA approach and QSAR analysis” (Eur J Med Chem, 2010).

pIC50: −log10 of the molar value. Activity calls are given as the source filed them. No cut-off for these calls is given here.

In experiment [1] the test system is PC-3. As to the kind of experiment: Antimetastatic activity against human PC3 cells at 100 uM after 24 hrs by wound-healing assay. It is filed as functional. Particulars: PC-3, 24 h. The procedure, abridged: (§1)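 Scratch wound in PC-3 monolayer. Compounds dissolved in DMSO, added in triplicate, DMSO as vehicle control. Incubation 24 h, serum-starved. Cells then fixed and Diff-Quick stained. Cells migrated into the wound counted in three or more random fields at 400×, mean ± SEM per field. IC50 by nonlinear regression of log concentration versus cells/well.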

Experiment [2] deals with PC-3. As to the kind of experiment: Antimetastatic activity against human PC3 cells after 24 hrs by wound-healing assay. Particulars: for pIC50 / IC50: PC-3, 24 h; for pIC50: read-out: IC50; for IC50: read-out: pIC50 (converted). It is filed as functional, cell-based. The procedure, abridged: as §1
The test system of experiment [3] is PC-3. As to the kind of experiment: Antiinvasive activity against human PC3 cells at 50 uM by cultrex cell invasion assay. It is filed as functional, cell-based. The procedure, abridged: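 Basement membrane extract coated upper chambers (4 h, 37 °C, 5% CO2) seeded with 50,000 PC-3 cells in serum-free RPMI plus compound at 50 µM. Lower chamber: RPMI, 10% FBS, fibronectin and N-formyl-met-leu-phe (10 nM) as chemoattractants. Migration 24 h at 37 °C. Invaded cells loaded with calcein-AM, fluorescence at 485/520 nm, counts from standard curve; n = 3, SD.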

The subject of experiment [4] is PC-3. The experiment in a line: Antimetastatic activity against human PC3 cells at 50 uM after 24 hrs by wound-healing assay. Type of experiment: functional. Particulars: PC-3, 24 h. The procedure, abridged: as §1
Experiment [5] relates to PC-3. As to the kind of experiment: Cytotoxicity against human PC3 cells up to 200 uM after 72 hrs by MTT assay. Type of experiment: functional, cell-based. The essentials: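 PC-3 cells seeded at 8 × 10³ per well, attached 24 h. Switched to serum-free RPMI with compound at up to 200 µM, 72 h at 37 °C, 5% CO2. MTT added for 4 h, then solubilization/stop solution. Absorbance read at 570 nm; cells/well from a hemocytometer-based standard curve.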

For experiment [6], the system named is PC-3. As to the kind of experiment: Ratio of compound IC50 to 5-(4-(ethylthio)benzylidene)imidazolidine-2,4-dione IC50 for human PC3 cells at 100 uM after 24 hrs by wound-healing assay. Type of experiment: functional.

`COc1c(/C=C2\NC(=O)NC2=O)ccc(OC(C)(C)C)c1Cl` registered an inhibition at 100 µM in experiment [1] of 39%. Further, in experiment [2], the pIC50 is 4.04 and the IC50 is 91 µM.
`CSc1ccc(/C=C2\NC(=O)NC2=O)cc1`: in experiment [1], testing at 100 µM gave an inhibition of 80.9%. Further, in experiment [2], the pIC50 is 4.35 and the IC50 is 44.7 µM. Besides, the outcome in experiment [3] was Active.
On the same counts, the results for `CCOc1cc(/C=C2\NC(=O)NC2=O)cc(Br)c1OCC` are 77.5%, 4.45, 35.6 µM and “Active”.
As to `Cc1nc[nH]c1/C=C1\NC(=O)NC1=O`, in experiment [2], the IC50 is 95.1 µM.
Turning to `CCSc1ccc(/C=C2\NC(=O)NC2=O)cc1`, in experiment [2], the negative logarithm of the IC50 (pIC50) was 4.37 and the IC50 was 42.9 µM. The result in experiment [3] was Active. For the same compound, 50 µM produced 42.9% inhibition in experiment [4].
On to `O=C1NC(=O)/C(=C/c2cnc[nH]2)N1`, for which the IC50 in experiment [2] is 54.2 µM.
`CCCOc1ccc(/C=C2\NC(=O)NC2=O)c(OC)c1`: testing at 100 µM in experiment [1] gave an inhibition of 23%. In addition, in experiment [2], the pIC50 was 3.96 and the IC50 was 110 µM.
`CCCOc1c(Br)cc(/C=C2\NC(=O)NC2=O)cc1OC`: 100 µM produced 97.4% inhibition in experiment [1]. Besides, in experiment [2], the Activity entry is “Dose-dependent effect”, the pIC50 was 5.09 and the IC50 is 8.09 µM. Also, in experiment [5], the result was inactive. The result in experiment [3] was Active. Besides, the “Ratio IC50” value in experiment [6] was found to be 5.
As for `O=C1NC(=O)/C(=C/c2cccc(-c3cccs3)n2)N1`, the IC50 in experiment [2] was 32.4 µM. The outcome in experiment [3] was Active.
As to `O=C1NC(=O)/C(=C/c2ccc(O)cn2)N1`, in experiment [2], the IC50 is 81.8 µM.
On the same count and under the same terms, under `O=C1NC(=O)/C(=C/c2cccc3c2NCC3)N1` stands 86.5 µM.
In experiment [1], `COc1cc(/C=C2\NC(=O)NC2=O)ccc1OCC(=O)N1CCOCC1` registered an inhibition at 100 µM of 33.2%. In experiment [2], the pIC50 was 4.03 and the IC50 was 94 µM.
Consider `CC(C)(C)Oc1ccc(/C=C2\NC(=O)NC2=O)cc1`, for which, in experiment [1], the inhibition at 100 µM worked out at 52.7%. In experiment [2], the pIC50 was 4.22 and the IC50 is 60.7 µM.
In experiment [1], `O=C1NC(=O)/C(=C/c2ccc(OCc3ccc(F)cc3)cc2)N1` displayed an inhibition at 100 µM of 76.3%. For the same compound, in experiment [2], the pIC50 was 4.62 and the IC50 was 23.8 µM. For the same compound, in experiment [3], the outcome was Active.
For `O=C1NC(=O)/C(=C/c2ccc(N3CCCC3)cc2)N1` the same measures were 75.9%, 4.31, 48.6 µM and “Active”.
In the case of `O=C1NC(=O)/C(=C/c2c[nH]c3ncccc23)N1`, the IC50 in experiment [2] was 49.7 µM.
Take `O=C1NC(=O)/C(=C/c2ccc(O)cc2)N1` [4-HYDROXYPHENYLMETHYLENE HYDANTOIN]: the inhibition at 100 µM in experiment [1] stood at 34%. Also, in experiment [2], the pIC50 was 3.89 and the IC50 is 128 µM.
As for `O=C1NC(=O)/C(=C/c2ccncc2)N1`, in experiment [2], the IC50 is 178 µM.
On to `COc1cc(/C=C2\NC(=O)NC2=O)ccc1OCC(=O)N1CCCC1`, for which, in experiment [1], the inhibition at 100 µM was 36.3%. Besides, in experiment [2], the pIC50 was 4.07 and the IC50 is 85.9 µM.
On to `O=C1NC(=O)/C(=C/c2cccc3c2OCO3)N1`, for which the IC50 in experiment [2] was 155 µM.
For the compound `O=C1NC(=O)/C(=C/c2cc(O)c[nH]2)N1`, the IC50 in experiment [2] is 99.1 µM.
For the compound `COc1cc(/C=C2\NC(=O)NC2=O)ccc1OCC(=O)c1ccccc1`, testing at 100 µM in experiment [1] gave an inhibition of 91.8%. For the same compound, in experiment [2], the pIC50 is 4.71 and the IC50 was 19.7 µM. Further, the result in experiment [3] was Active.
In experiment [1], `CC(C)CCOc1ccc(/C=C2\NC(=O)NC2=O)cc1` gave an inhibition at 100 µM of 66.7%. For the same compound, in experiment [2], the pIC50 was 4.34 and the IC50 was 46 µM.
As for `COc1cccc(/C=C2\NC(=O)NC2=O)n1`, the IC50 in experiment [2] is 59.8 µM.
As for `CCCOc1cc(OC)c(/C=C2\NC(=O)NC2=O)c(OC)c1Cl`, the inhibition at 100 µM in experiment [1] was determined as 19%. In experiment [2], the pIC50 was 3.73 and the IC50 was 187 µM.
On to `O=C1NC(=O)/C(=C/c2cc(I)c[nH]2)N1`, for which the IC50 in experiment [2] is 199 µM.
`CCCOc1ccc(/C=C2\NC(=O)NC2=O)c(OCCC)c1`: 100 µM produced 68.4% inhibition in experiment [1]. For the same compound, in experiment [2], the pIC50 is 4.11 and the IC50 was 77.1 µM.
`C#CCOc1c(Cl)cc(/C=C2\NC(=O)NC2=O)cc1OC` gave an inhibition at 100 µM in experiment [1] of 88.8%. In experiment [2], the pIC50 was 4.66 and the IC50 was 21.8 µM. In experiment [3], the result was Active.
